Assay results taken from ChEMBL document CHEMBL4229515, “A novel synthesis of 2-arylbenzimidazoles in molecular sieves-MeOH system and their antitubercular activity” (Bioorg Med Chem, 2018).
Converted amounts (≈) assume the structure as drawn.

How the values were obtained:
Mus musculus [1] = assay: Acute toxicity in Swiss albino mouse assessed as effect on SGOT levels at 5 mg/kg, po after 7 days (reference value: 15.11 +/- 1.25 U/L); format: organism-based; settings: in vivo, 168 h
Mus musculus [2] = assay: Acute toxicity in Swiss albino mouse assessed as effect on RBC count at 1000 mg/kg, po after 7 days (reference value: 7.61 +/- 0.54 10^6/mm3); format: organism-based; settings: in vivo, 168 h
Mus musculus [3] = assay: Acute toxicity in Swiss albino mouse assessed as effect on albumin levels at 1000 mg/kg, po after 7 days (reference value: 3.53 +/- 0.35 mg/dL); format: organism-based; settings: in vivo, 168 h
Mus musculus [4] = assay: Acute toxicity in Swiss albino mouse assessed as effect on SGOT levels at 50 mg/kg, po after 7 days (reference value: 15.11 +/- 1.25 U/L); format: organism-based; settings: in vivo, 168 h
Mus musculus [5] = assay: Acute toxicity in Swiss albino mouse assessed as effect on body weight at 50 mg/kg, po after 7 days (reference value: 28.25 +/- 0.54 g); format: organism-based; settings: in vivo, 168 h
Mus musculus [6] = assay: Acute toxicity in Swiss albino mouse assessed as effect on SGPT levels at 1000 mg/kg, po after 7 days (reference value: 16.08 +/- 1.38 U/L); format: organism-based; settings: in vivo, 168 h
Mus musculus [7] = assay: Acute toxicity in Swiss albino mouse assessed as effect on serum protein levels at 1000 mg/kg, po after 7 days (reference value: 0.10 +/- 0.004 mg/mL); format: organism-based; settings: in vivo, 168 h
Mus musculus [8] = assay: Acute toxicity in Swiss albino mouse assessed as effect on SGPT levels at 5 mg/kg, po after 7 days (reference value: 16.08 +/- 1.38 U/L); format: organism-based; settings: in vivo, 168 h
Mus musculus [9] = assay: Acute toxicity in Swiss albino mouse assessed as effect on tissue protein levels at 1000 mg/kg, po after 7 days (reference value: 0.06 +/- 0.004 mg/mL); format: organism-based; settings: in vivo, 168 h
Mus musculus [10] = assay: Acute toxicity in Swiss albino mouse assessed as effect on GSH levels per mg of tissue protein at 300 mg/kg, po after 7 days (reference value: 17.64 +/- 1.03 micromol); format: organism-based; settings: in vivo, 168 h
Mus musculus [11] = assay: Acute toxicity in Swiss albino mouse assessed as effect on serum protein levels at 50 mg/kg, po after 7 days (reference value: 0.10 +/- 0.004 mg/mL); format: organism-based; settings: in vivo, 168 h
Mus musculus [12] = assay: Acute toxicity in Swiss albino mouse assessed as effect on absolute kidney weight at 5 to 1000 mg/kg, po after 7 days; format: organism-based; settings: in vivo, 168 h
Procedure, shortened: (§1)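 Single acute oral dose of 5, 50, 300 or 1000 mg/kg body weight, with an untreated control group; n=6 mice per group. Animals observed for 7 days for morbidity, mortality, behaviour and body weight. At the end, blood and serum were analysed, and organs were examined grossly with absolute and relative weights. Data are mean±SE; P<0.05 was taken as significant versus control and the lower-dose groups.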

Mus musculus [13] = assay: Acute toxicity in Swiss albino mouse assessed as effect on haemoglobin levels at 5 mg/kg, po after 7 days (reference value: 12.29 +/- 0.53 g/dL); format: organism-based; settings: in vivo, 168 h
Mus musculus [14] = assay: Acute toxicity in Swiss albino mouse assessed as effect on cholesterol levels at 300 mg/kg, po after 7 days (reference value: 89.73 +/- 10.76 mg/dL); format: organism-based; settings: in vivo, 168 h
Mus musculus [15] = assay: Acute toxicity in Swiss albino mouse assessed as effect on cholesterol levels at 5 mg/kg, po after 7 days (reference value: 89.73 +/- 10.76 mg/dL); format: organism-based; settings: in vivo, 168 h
Mus musculus [16] = assay: Acute toxicity in Swiss albino mouse assessed as effect on serum protein levels at 5 mg/kg, po after 7 days (reference value: 0.10 +/- 0.004 mg/mL); format: organism-based; settings: in vivo, 168 h
Mus musculus [17] = assay: Acute toxicity in Swiss albino mouse assessed as effect on ALKP levels at 5 mg/kg, po after 7 days (reference value: 219.20 +/- 5.9 U/L); format: organism-based; settings: in vivo, 168 h
Mus musculus [18] = assay: Acute toxicity in Swiss albino mouse assessed as effect on triglyceride levels at 5 mg/kg, po after 7 days (reference value: 45.21 +/- 2.95 mg/dL); format: organism-based; settings: in vivo, 168 h
Mus musculus [19] = assay: Acute toxicity in Swiss albino mouse assessed as effect on RBC count at 5 mg/kg, po after 7 days (reference value: 7.61 +/- 0.54 10^6/mm3); format: organism-based; settings: in vivo, 168 h
Mus musculus [20] = assay: Acute toxicity in Swiss albino mouse assessed as effect on serum protein levels at 300 mg/kg, po after 7 days (reference value: 0.10 +/- 0.004 mg/mL); format: organism-based; settings: in vivo, 168 h
Mus musculus [21] = assay: Acute toxicity in Swiss albino mouse assessed as effect on SGPT levels at 50 mg/kg, po after 7 days (reference value: 16.08 +/- 1.38 U/L); format: organism-based; settings: in vivo, 168 h
Mus musculus [22] = assay: Acute toxicity in Swiss albino mouse assessed as effect on WBC count at 5 mg/kg, po after 7 days (reference value: 7.47 +/- 1.61 10^3/mm3); format: organism-based; settings: in vivo, 168 h
Mus musculus [23] = assay: Acute toxicity in Swiss albino mouse assessed as depression at 1000 mg/kg, po measured over 7 days; format: organism-based; settings: in vivo, 168 h; procedure, shortened: as §1
Mus musculus [24] = assay: Acute toxicity in Swiss albino mouse assessed as effect on absolute lung weight at 5 to 1000 mg/kg, po after 7 days; format: organism-based; settings: in vivo, 168 h; procedure, shortened: as §1
Mus musculus [25] = assay: Acute toxicity in Swiss albino mouse assessed as effect on body weight at 5 mg/kg, po after 7 days (reference value: 28.25 +/- 0.54 g); format: organism-based; settings: in vivo, 168 h
Mus musculus [26] = assay: Acute toxicity in Swiss albino mouse assessed as effect on haemoglobin levels at 50 mg/kg, po after 7 days (reference value: 12.29 +/- 0.53 g/dL); format: organism-based; settings: in vivo, 168 h
Mus musculus [27] = assay: Acute toxicity in Swiss albino mouse assessed as effect on cholesterol levels at 50 mg/kg, po after 7 days (reference value: 89.73 +/- 10.76 mg/dL); format: organism-based; settings: in vivo, 168 h
Mus musculus [28] = assay: Acute toxicity in Swiss albino mouse assessed as effect on absolute liver weight at 5 to 1000 mg/kg, po after 7 days; format: organism-based; settings: in vivo, 168 h; procedure, shortened: as §1
Mus musculus [29] = assay: Acute toxicity in Swiss albino mouse assessed as effect on GSH levels per mg of tissue protein at 50 mg/kg, po after 7 days (reference value: 17.64 +/- 1.03 micromol); format: organism-based; settings: in vivo, 168 h
Mus musculus [30] = assay: Acute toxicity in Swiss albino mouse assessed as effect on WBC count at 300 mg/kg, po after 7 days (reference value: 7.47 +/- 1.61 10^3/mm3); format: organism-based; settings: in vivo, 168 h
Mus musculus [31] = assay: Acute toxicity in Swiss albino mouse assessed as effect on WBC count at 50 mg/kg, po after 7 days (reference value: 7.47 +/- 1.61 10^3/mm3); format: organism-based; settings: in vivo, 168 h
Mus musculus [32] = assay: Acute toxicity in Swiss albino mouse assessed as change in morbidity up to 300 mg/kg, po measured over 7 days; format: organism-based; settings: in vivo, 168 h; procedure, shortened: as §1
[33] = target: DNA gyrase subunit A/DNA gyrase subunit B (Mycobacterium tuberculosis (strain ATCC 25618 / H37Rv), UniProt P9WG45+P9WG47); assay: Inhibition of Mycobacterium tuberculosis DNA gyrase supercoiling activity using relaxed pBR322 as substrate after 30 mins by agarose gel electrophoresis; format: protein-complex assay
Chain of DNA gyrase subunit A/DNA gyrase subunit B (P9WG45 whole entry): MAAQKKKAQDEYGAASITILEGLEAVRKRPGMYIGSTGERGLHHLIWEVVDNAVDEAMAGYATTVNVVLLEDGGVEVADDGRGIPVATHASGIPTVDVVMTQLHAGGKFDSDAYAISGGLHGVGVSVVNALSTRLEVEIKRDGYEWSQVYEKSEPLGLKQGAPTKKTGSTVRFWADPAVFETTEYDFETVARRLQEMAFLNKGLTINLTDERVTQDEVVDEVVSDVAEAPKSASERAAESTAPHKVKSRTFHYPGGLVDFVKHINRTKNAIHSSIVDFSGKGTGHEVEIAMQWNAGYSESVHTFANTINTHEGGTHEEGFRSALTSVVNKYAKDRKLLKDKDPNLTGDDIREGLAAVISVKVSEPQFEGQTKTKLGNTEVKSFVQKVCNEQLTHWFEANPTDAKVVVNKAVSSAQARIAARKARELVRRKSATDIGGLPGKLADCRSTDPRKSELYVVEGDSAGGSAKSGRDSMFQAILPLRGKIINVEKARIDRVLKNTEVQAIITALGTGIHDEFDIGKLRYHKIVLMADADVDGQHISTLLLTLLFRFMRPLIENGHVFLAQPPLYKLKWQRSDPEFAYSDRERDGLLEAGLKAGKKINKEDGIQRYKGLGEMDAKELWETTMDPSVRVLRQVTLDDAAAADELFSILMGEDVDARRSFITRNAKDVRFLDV
Chain of DNA gyrase subunit A/DNA gyrase subunit B (P9WG47 whole entry): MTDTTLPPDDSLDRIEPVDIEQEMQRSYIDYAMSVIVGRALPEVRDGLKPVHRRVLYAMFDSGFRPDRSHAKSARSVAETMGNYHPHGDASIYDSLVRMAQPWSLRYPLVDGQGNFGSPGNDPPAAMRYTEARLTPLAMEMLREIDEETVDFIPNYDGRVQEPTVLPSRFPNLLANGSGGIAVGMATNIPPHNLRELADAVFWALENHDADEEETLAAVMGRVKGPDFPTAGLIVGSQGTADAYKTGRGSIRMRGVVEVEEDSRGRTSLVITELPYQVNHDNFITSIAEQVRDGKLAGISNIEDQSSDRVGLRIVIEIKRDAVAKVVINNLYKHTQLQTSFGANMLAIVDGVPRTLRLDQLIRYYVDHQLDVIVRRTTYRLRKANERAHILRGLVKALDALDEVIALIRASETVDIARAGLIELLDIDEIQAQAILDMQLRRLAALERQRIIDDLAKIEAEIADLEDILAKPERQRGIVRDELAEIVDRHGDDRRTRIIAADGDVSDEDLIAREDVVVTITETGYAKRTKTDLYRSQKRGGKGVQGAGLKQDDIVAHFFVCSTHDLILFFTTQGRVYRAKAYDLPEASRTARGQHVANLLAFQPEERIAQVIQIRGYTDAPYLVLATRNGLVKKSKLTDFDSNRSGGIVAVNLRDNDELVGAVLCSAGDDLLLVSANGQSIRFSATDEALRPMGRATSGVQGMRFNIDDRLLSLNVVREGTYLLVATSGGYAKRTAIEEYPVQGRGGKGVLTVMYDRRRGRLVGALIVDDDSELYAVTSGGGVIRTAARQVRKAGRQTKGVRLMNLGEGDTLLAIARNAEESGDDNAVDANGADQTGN

[34] = tested on: Mycobacterium tuberculosis; assay: Antimycobacterial activity against Mycobacterium tuberculosis H37Rv by BACTEC 460 radiometric method; format: functional
Procedure, shortened: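 Radiometric BACTEC assay against the H37Rv strain, run per a previously reported method. Positive controls were rifampicin, streptomycin and isoniazid. The MIC was read in µM.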

## COc1ccc2c(c1)nc(-c1ccccc1OC)n2Cc1ccccc1OC
Mus musculus [1]
  Activity: 11.96 U/L
Mus musculus [2]
  Activity: 7.33 10^6/mm3
Mus musculus [3]
  Activity: 2.89 mg/dL
Mus musculus [4]
  Activity: 11.5 U/L
Mus musculus [5]
  Activity: 27.61 g
Mus musculus [6]
  Activity: 11.72 U/L
Mus musculus [7]
  Activity: 0.09 mg/mL
Mus musculus [8]
  Activity: 15.26 U/L
Mus musculus [9]
  Activity: 0.05 mg/mL
Mus musculus [10]
  Activity: 19.37 µmol
Mus musculus [11]
  Activity: 0.09 mg/mL
Mus musculus [12]
  Activity: Non-Toxic
Mus musculus [13]
  Activity: 10.81 g/dL
Mus musculus [14]
  Activity: 97.14 mg/dL
Mus musculus [15]
  Activity: 91.48 mg/dL
Mus musculus [16]
  Activity: 0.09 mg/mL
Mus musculus [17]
  Activity: 172.1 U/L
Mus musculus [18]
  Activity: 48.61 mg/dL
Mus musculus [19]
  Activity: 6.92 10^6/mm3
Mus musculus [20]
  Activity: 0.09 mg/mL
Mus musculus [21]
  Activity: 15.98 U/L
Mus musculus [22]
  Activity: 7.72 10^3/mm3
Mus musculus [23]
  Activity: Non-Toxic
Mus musculus [24]
  Activity: Non-Toxic
Mus musculus [25]
  Activity: 28.47 g
Mus musculus [26]
  Activity: 11.45 g/dL
Mus musculus [27]
  Activity: 85.13 mg/dL
Mus musculus [28]
  Activity: Non-Toxic
Mus musculus [29]
  Activity: 17.1 µmol
Mus musculus [30]
  Activity: 5.67 10^3/mm3
Mus musculus [31]
  Activity: 6.33 10^3/mm3
Mus musculus [32]
  Activity: Non-Toxic
[33]
  IC50: 358 µM
[34]
  MIC: 16 µM (≈ 5.99 µg/mL)
